Measurements: ChEMBL document CHEMBL1926589, “2-Anilinonicotinyl linked 2-aminobenzothiazoles and [1,2,4]triazolo[1,5-b] [1,2,4]benzothiadiazine conjugates as potential mitochondrial apoptotic inducers” (Bioorg Med Chem, 2011)

Legend:
A549 = assay: Growth inhibition of human A549 cells at 10 uM by sulforhodamine B assay; format: functional; conditions: read-out: GI
How it was run: (§1)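 Single-dose 10 µM screen by sulforhodamine B assay, reported as percent inhibition of cell proliferation. Cells grown in medium with 10% heat-inactivated FBS at 37 °C, 5% CO2, and treated at about 70% confluence or in log phase. Compounds dissolved in DMSO; controls received vehicle (<0.5% v/v).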

SW-620 = assay: Growth inhibition of human SW620 cells at 10 uM by sulforhodamine B assay; format: functional; conditions: read-out: GI; how it was run: as §1
OVCAR-5 = assay: Growth inhibition of human OVCAR5 cells at 10 uM by sulforhodamine B assay; format: functional; conditions: read-out: GI; how it was run: as §1
HEp-2 = assay: Growth inhibition of human Hep2 cells at 10 uM by sulforhodamine B assay; format: functional; conditions: read-out: GI; how it was run: as §1
SK-N-SH = assay: Growth inhibition of human SK-N-SH cells at 10 uM by sulforhodamine B assay; format: functional; conditions: read-out: GI; how it was run: as §1
[1] = Growth inhibition of human 502713 cells at 10 uM by sulforhodamine B assay; format: functional; conditions: read-out: GI; how it was run: as §1
DU-145 = assay: Growth inhibition of human DU145 cells at 10 uM by sulforhodamine B assay; format: functional; conditions: read-out: GI; how it was run: as §1
SiHa [2] = assay: Growth inhibition of human SiHa cells at 10 uM by sulforhodamine B assay; format: functional; conditions: read-out: GI; how it was run: as §1
HCT-15 = assay: Growth inhibition of human HCT15 cells at 10 uM by sulforhodamine B assay; format: functional; conditions: read-out: GI; how it was run: as §1
IMR-32 = assay: Growth inhibition of human IMR32 cells at 10 uM by sulforhodamine B assay; format: functional; conditions: read-out: GI; how it was run: as §1
HL-60 [3] = assay: Induction of apoptosis in human HL60 cells assessed as late apoptotic cells at 1 uM after 24 hrs using Annexin V-FITC and propidium iodide staining by flow cytometry relative to control; format: functional
How it was run: (§2)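 HL-60 cells (1 x 10^5 per 1.5 mL) treated 24 h, washed twice in PBS and stained in binding buffer with annexin V-FITC and PI. Flow cytometry with FITC in FL-1 (530 nm) and PI in FL-2 (585 nm), using quadrant statistics: lower right taken as apoptotic, upper right as post-apoptotic necrotic. Representative of three independent experiments.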

HL-60 [4] = assay: Induction of apoptosis in human HL60 cells assessed as early apoptotic cells at 1 uM after 24 hrs using Annexin V-FITC and propidium iodide staining by flow cytometry relative to control; format: functional; how it was run: as §2
HL-60 [5] = assay: Induction of apoptosis in human HL60 cells assessed as non-viable necrotic cells at 1 uM after 24 hrs using Annexin V-FITC and propidium iodide staining by flow cytometry relative to control; format: functional; how it was run: as §2
HL-60 [6] = assay: Growth inhibition of human HL60 cells after 48 hrs by MTT assay; format: functional, cell-based; conditions: HL-60, 48 h
CV-1 = assay: Growth inhibition of african green monkey CV1 cells after 48 hrs by MTT assay; format: cell-based; conditions: Chlorocebus aethiops, CV-1, 48 h
[7] = Therapeutic ratio of IC50 for african green monkey CV1 cells to IC50 for human HL60 cells; format: ADME, cell-based, HL-60; conditions: CV1 cells and HL60 cells, read-out: Ratio IC50
SiHa [8] = assay: Growth inhibition of human SiHa cells after 48 hrs by MTT assay; format: functional, cell-based

Row | Compound | inhibition of growth at 10 µM (A549) | inhibition of growth at 10 µM (SW-620) | inhibition of growth at 10 µM (OVCAR-5) | inhibition of growth at 10 µM (HEp-2) | inhibition of growth at 10 µM (SK-N-SH) | inhibition of growth at 10 µM [1] | inhibition of growth at 10 µM (DU-145) | inhibition of growth at 10 µM (SiHa [2]) | inhibition of growth at 10 µM (HCT-15) | inhibition of growth at 10 µM (IMR-32) | Activity (HL-60 [3]) | Activity (HL-60 [4]) | Activity (HL-60 [5]) | IC50 (HL-60 [6]) | IC50 (CV-1) | selectivity ratio [7] | IC50 (SiHa [8])
1 | COc1ccc(Nc2ncccc2-c2nc3n(n2)S(=O)(=O)c2ccccc2N3C)cc1 | 70% | 24% | 4% | 13% | 20% | 13% | 8% | 11% | 0% | 15% | – | – | – | – | – | – | –
2 | O=S1(=O)c2ccccc2N(c2ccccc2)c2nc(-c3cccnc3Nc3ccc(Cl)cc3Cl)nn21 | 66% | 27% | 8% | 25% | 23% | 19% | 20% | 23% | 0% | 11% | – | – | – | – | – | – | –
3 | O=C(Nc1nc2ccc([N+](=O)[O-])cc2s1)c1cccnc1Nc1ccc(F)c(Cl)c1 | 78% | 34% | 3% | 61% | 3% | 28% | 9% | 13% | 0% | 3% | – | – | – | – | – | – | –
4 | CC[C@@]1(O)C(=O)OCc2c1cc1n(c2=O)Cc2cc3ccccc3nc2-1 [CAMPTOTHECIN] | – | – | – | – | – | – | – | – | – | – | 11% | 17% | 52% | – | – | – | –
5 | O=C(Nc1nc2ccc([N+](=O)[O-])cc2s1)c1cccnc1Nc1ccc(Cl)cc1 | 83% | 65% | 26% | 69% | 48% | 63% | 52% | 53% | 66% | 45% | – | – | – | 0.4 µM | 0.8 µM | 2 | > 50 µM
6 | COc1ccc(Nc2ncccc2-c2nc3n(n2)S(=O)(=O)c2ccccc2N3c2ccccc2)cc1 | 0% | 14% | 2% | 10% | 0% | 2% | 5% | 0% | 0% | 0% | – | – | – | – | – | – | –
7 | COc1ccc2nc(NC(=O)c3cccnc3Nc3ccc(Cl)cc3Cl)sc2c1 | 0% | 10% | 4% | 17% | 14% | 4% | 17% | 16% | 24% | 6% | – | – | – | – | – | – | –
8 | CN1c2ccccc2S(=O)(=O)n2nc(-c3cccnc3Nc3cc(F)c(F)c(F)c3)nc21 | 14% | 34% | 8% | 0% | 18% | 26% | 13% | 15% | 9% | 28% | – | – | – | – | – | – | –
9 | O=S1(=O)c2ccccc2N(c2ccccc2)c2nc(-c3cccnc3Nc3cc(F)c(F)c(F)c3)nn21 | 3% | 22% | 2% | 52% | 16% | 14% | 14% | 26% | 0% | 48% | – | – | – | – | – | – | –
10 | CN1c2ccccc2S(=O)(=O)n2nc(-c3cccnc3Nc3ccccc3)nc21 | 39% | 32% | 15% | 0% | 0% | 30% | 8% | 0% | 0% | 0% | – | – | – | – | – | – | –
11 | O=S1(=O)c2ccccc2N(c2ccccc2)c2nc(-c3cccnc3Nc3ccc(Cl)cc3)nn21 | 46% | 68% | 1% | 57% | 27% | 18% | 6% | 30% | 0% | 31% | – | – | – | – | – | – | –
12 | COc1ccc2nc(NC(=O)c3cccnc3Nc3ccc(F)cc3)sc2c1 | 5% | 21% | 3% | 32% | 24% | 2% | 32% | 35% | 0% | 2% | – | – | – | – | – | – | –
13 | O=S1(=O)c2ccccc2N(c2ccccc2)c2nc(-c3cccnc3Nc3ccccc3)nn21 | 0% | 23% | 3% | 0% | 20% | 21% | 10% | 23% | 0% | 56% | – | – | – | – | – | – | –
14 | COc1ccc(Nc2ncccc2C(=O)Nc2nc3ccc(OC)cc3s2)cc1 | 20% | 43% | 8% | 0% | 44% | 21% | 22% | 55% | 0% | 40% | – | – | – | – | – | – | –
15 | COc1ccc2nc(NC(=O)c3cccnc3Nc3cc(F)c(F)c(F)c3)sc2c1 | 6% | 52% | 25% | 7% | 47% | 43% | 28% | 63% | 21% | 55% | – | – | – | – | – | – | –
16 | CN1c2ccccc2S(=O)(=O)n2nc(-c3cccnc3Nc3ccc(Cl)cc3)nc21 | 28% | 34% | 10% | 0% | 3% | 28% | 9% | 13% | 0% | 3% | – | – | – | – | – | – | –
17 | COc1ccc2nc(NC(=O)c3cccnc3Nc3ccccc3)sc2c1 | 9% | 29% | 6% | 33% | 26% | 11% | 25% | 63% | 0% | 26% | – | – | – | – | – | – | –
18 | CC(=O)O[C@H]1C(=O)[C@@]2(C)[C@H]([C@H](OC(=O)c3ccccc3)[C@]3(O)C[C@H](OC(=O)[C@H](O)[C@@H](NC(=O)c4ccccc4)c4ccccc4)C(C)=C1C3(C)C)[C@]1(OC(C)=O)CO[C@@H]1C[C@@H]2O [PACLITAXEL] | 41% | 73% | 51% | – | 20% | 59% | 42% | 49% | 37% | 46% | – | – | – | – | – | – | –
19 | O=c1[nH]cc(F)c(=O)[nH]1 [FLUOROURACIL] | – | 76% | 22% | – | 7% | 21% | – | 44% | 44% | 71% | – | – | – | – | – | – | –
20 | COc1ccc2nc(NC(=O)c3cccnc3Nc3ccc(Cl)cc3)sc2c1 | 10% | 15% | 10% | 13% | 23% | 10% | 25% | 31% | 44% | 24% | – | – | – | – | – | – | –
